Measured values published in publication PMC4506688 (Pharmacology Research & Perspectives, 2015).

Legend:
CB2 = CB2 (Homo sapiens, UniProt P34972); assay: ACTOne cell-based cAMP assay in HEK-CNG+CB2 cells; conditions: HEK-CNG+CB2, control agonist
CB1 = CB1 (Homo sapiens, UniProt P21554); assay: ACTOne cell-based cAMP assay in HEK-CNG+CB1 cells; conditions: HEK-CNG+CB1, control agonist
parental HEK-CNG cells = assay: ACTOne cell-based cAMP assay in parental HEK-CNG cells; design: species or system human
C8B4 murine microglia = assay: On cell polarization assay; assay type: cell-based; conditions: 1 μg/mL LPS, ligand at EC50 added 1 h after LPS, 24 h
In short: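 C8B4 microglia were seeded at 20,000 cells/well in DMEM with 10% FBS, then switched to 1% FBS the next day. On day 3, LPS was added (final 1 μg/mL), followed 1 h later by the test compound in LPS-containing medium. After 24 h, cells were given anti-CD16/32 or anti-CD206 antibody (2 μg/mL, 2 h), then a SULFO-TAG secondary (2 h). The electrochemiluminescence read-out was normalized to LPS control and analyzed by ANOVA.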

[1] = reported; ref Wohnsland and Faller [2001]; cited from earlier work

CB2, sequence (P34972 whole entry): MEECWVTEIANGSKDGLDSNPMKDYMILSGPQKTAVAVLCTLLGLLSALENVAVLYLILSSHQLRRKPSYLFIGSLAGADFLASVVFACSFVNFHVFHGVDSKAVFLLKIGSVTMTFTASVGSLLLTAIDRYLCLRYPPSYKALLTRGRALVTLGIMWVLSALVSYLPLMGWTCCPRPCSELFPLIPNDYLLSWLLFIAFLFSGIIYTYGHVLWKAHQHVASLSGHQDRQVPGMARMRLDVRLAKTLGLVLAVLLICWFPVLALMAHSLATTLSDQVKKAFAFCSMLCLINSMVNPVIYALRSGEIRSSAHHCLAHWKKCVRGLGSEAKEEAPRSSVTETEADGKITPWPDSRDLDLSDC
CB1, sequence (P21554 whole entry): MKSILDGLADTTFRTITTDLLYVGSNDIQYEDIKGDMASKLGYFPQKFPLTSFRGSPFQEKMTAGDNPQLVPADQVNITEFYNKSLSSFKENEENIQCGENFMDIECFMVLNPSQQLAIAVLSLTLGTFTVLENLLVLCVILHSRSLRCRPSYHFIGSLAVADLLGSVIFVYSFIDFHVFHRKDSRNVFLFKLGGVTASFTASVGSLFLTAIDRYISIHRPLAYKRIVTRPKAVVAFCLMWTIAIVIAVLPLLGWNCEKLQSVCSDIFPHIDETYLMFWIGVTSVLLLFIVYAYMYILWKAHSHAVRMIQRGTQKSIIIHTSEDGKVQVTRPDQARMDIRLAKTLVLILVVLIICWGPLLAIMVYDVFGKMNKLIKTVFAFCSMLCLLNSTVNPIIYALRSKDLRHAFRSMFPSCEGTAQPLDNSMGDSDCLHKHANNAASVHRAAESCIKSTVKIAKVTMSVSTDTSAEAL

Row | Molecule | CD16/32 (M1 marker) expression compared to LPS control (C8B4 murine microglia) | CD206 (M2 marker) expression compared to LPS control (C8B4 murine microglia) | further results
1 | CCCCCCC(C)(C)c1ccc([C@@H]2C[C@H](O)CC[C@H]2CCCO)c(O)c1 [CP 55,940, 2-[(1R,2R,5R)-5-hydroxy-2-(3-hydroxypropyl)cyclohexyl]-5-(2-methyloctan-2-yl)phenol] |  |  | Average reduction in cAMP response (CB2): 90%; Average reduction in cAMP response (CB1): 90%; Change in cAMP-driven fluorescence / cAMP response (parental HEK-CNG cells): no response was observed
2 | CCCCCCC(C)(C)c1cc(OC)c([C@@H]2C=C(CO)[C@@H]3C[C@H]2C3(C)C)c(OC)c1 [HU 308] | only HU 308 did so significantly (P < 0.001) | significantly decreased CD206 | 
3 | CCCC(C)(C)c1ccc2c(c1)OC(C)(C)[C@@H]1CC=C(C)C[C@@H]21 [JWH 133] | decreased CD16/32 expression compared to LPS controls | significantly decreased CD206 | 
4 | CN1C(C(=O)Nc2ccccn2)=C(O)c2ccccc2S1(=O)=O [piroxicam] |  |  | Absorbed in humans [1]: 90–100%
5 | SR 144528 | also decreased CD16/32 expression in comparison to LPS control | significantly increased CD206 | 
